High-throughput results deposited in PubChem by The Scripps Research Institute Molecular Screening Center.
The list is not random: actives were taken first. Their share in the collection is about 1.9%.
M4 ag: CHRM4 agonism in calcium assay; actives 0.14% (n = 360,000); AID 624127; activation, % at 3 µM; CHO-K1 hM4/Gqi5, Fluo-8 calcium fluorescence; vehicle 0%, full acetylcholine response 100%;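 active means activation above the run mean over all test wells plus 3 SD, cut at about 32% in these data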;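 further: peak over basal fluorescence ratio per well then scaled between controls; 0% = DMSO wells and 100% = acetylcholine at EC100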
M4 PAM: CHRM4 positive allosteric modulation. activation, % at 3 µM. actives 0.4% (n = 360,000). CHO-K1 hM4/Gqi5, Fluo-8 calcium fluorescence, ACh EC20; 0% = ACh EC20, 100% = maximal ACh. AID 624126;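 active means activation above its plate's cutoff, the mean activation of sample wells plus 3 SD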
CHRM5 PAM: CHRM5 positive allosteric modulation. P08912. CHO-K1 hM5, Fluo-8 calcium, ACh EC20 PAM; 0% = ACh EC20, 100% = ACh EC100. activation, % at 3 µM. actives 0.3% (n = 360,000). AID 624038;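 active means activation above the run cutoff, the mean activation of all test compounds plus 3 SD, cut at about 18% in these data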
Target sequence (P08912 whole entry, looked up): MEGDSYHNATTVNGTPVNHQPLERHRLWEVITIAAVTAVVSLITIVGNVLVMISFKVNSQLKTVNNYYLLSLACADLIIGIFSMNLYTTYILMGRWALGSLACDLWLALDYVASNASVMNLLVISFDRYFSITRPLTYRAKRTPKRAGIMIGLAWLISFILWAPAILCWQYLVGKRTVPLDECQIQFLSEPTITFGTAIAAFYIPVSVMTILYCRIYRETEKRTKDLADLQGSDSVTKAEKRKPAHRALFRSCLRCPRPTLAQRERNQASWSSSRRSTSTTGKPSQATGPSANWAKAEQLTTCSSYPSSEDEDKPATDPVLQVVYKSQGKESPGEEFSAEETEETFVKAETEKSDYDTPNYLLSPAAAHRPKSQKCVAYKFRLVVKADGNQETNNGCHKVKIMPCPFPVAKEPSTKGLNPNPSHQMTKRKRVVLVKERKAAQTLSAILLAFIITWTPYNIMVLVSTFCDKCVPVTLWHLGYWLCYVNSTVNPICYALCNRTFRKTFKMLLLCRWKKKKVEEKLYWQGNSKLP
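Probe or stimulus: acetylcholine, EC20 level; Assay system: human M5 receptor in CHO-K1 cells; Schedule: compound preincubation 140 s before EC20 acetylcholine addition; Technique: intracellular calcium via Fluo-8 fluorescence; Dosing: single-point, 3 µM nominal; Read-out basis: percent activation from peak-over-basal fluorescence ratio, scaled EC20-to-EC100 acetylcholine; Repeats: one well per compound, no replicates.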
M5 ag: agonists of human muscarinic M5 receptor (CHRM5); CHO-K1 hM5 cells, Fluo-8 calcium fluorescence; 0% DMSO wells, 100% maximal acetylcholine response; activation, % at 3 µM; actives 0.19% (n = 360,000); AID 624037;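 active means activation above the run's mean over test compounds plus 3 SD, cut at about 23% in these data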;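 further: signal is peak over basal fluorescence ratio across the kinetic read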
M5 antag: blocks acetylcholine activation of human M5 receptor; actives 0.59% (n = 360,000); P08912; inhibition, % at 3 µM; AID 624040; CHO-hM5 cells, Fluo-8 calcium fluorescence, ACh EC80;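 active means inhibition above a per-plate cutoff, the mean of that plate's test compounds plus 3 SD, cut at about 27% in these data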;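 further: 0% = acetylcholine EC80 with DMSO and 100% = DMSO without agonist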
M4 antag: CHRM4 antagonism in calcium assay | actives 0.73% (n = 360,000) | P08173 | inhibition, % at 3 µM | CHO-hM4 cells, ACh EC80, Fluo-8 calcium fluorescence;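 active means inhibition above its plate's cutoff, the mean inhibition of sample wells plus 3 SD, cut at about 27% in these data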;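 further: 0% = acetylcholine EC80 with DMSO and 100% = DMSO without agonist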
The depositor's hits bear a star.

SMILES	M4 ag	M4 PAM	CHRM5 PAM	M5 ag	M5 antag	M4 antag
CCCN(CCC)S(=O)(=O)c1cccc(C(=O)N=c2sccn2C)c1	11	-2	-9	2	7	-1
NC(=S)NN=C1CSSC1	2	8	4	-1	-7	-26
CCc1ccc2oc(=O)cc(CN3CCN(Cc4ccccc4)CC3)c2c1	3	-18	-15	-8	17	65*
Cc1ccccc1CS(=O)(=O)c1nnc([C@H](CC(C)C)NC(=O)OC(C)(C)C)o1	2	-11	5	1	-1	28*
Cc1ccc(C(=O)OCN2C(=O)c3ccccc3C2=O)o1	0	22*	-4	2	-1	-2
CCOC(=O)c1cc(-c2cccs2)[nH]n1	0	27	-14	-2	16	14
Cc1cc(C)c(OCC(=O)Nc2cccc(NC(=O)c3ccco3)c2)c(Br)c1	15	-9	-19	-1	18	13
Fc1ccc(-n2nnc(-c3cccnc3)n2)cc1	1	11	3	2	8	-4
CC(=O)c1ccc(NC(=O)CSc2nnc(NC(=O)c3ccco3)s2)cc1	1	21*	9	-3	0	1
C=CCC[C@H](Cc1ccc(F)cc1)C(=O)OC[C@H](Cc1c[nH]c2ccccc12)NC(=O)[C@H](CC=C)CC(=O)NCCO	18	0	-16	2	13	30*
COc1cccc(NC(=O)C2CC(=O)N(Cc3ccco3)C2)c1 (stereo unspecified)	2	21*	2	0	-5	-6
CCCCS(=O)(=O)c1sc2nc(C)cc(C)c2c1N	2	6	21*	7	-11	-2
Cc1ccccc1OCC(=O)Nc1ccc(S(=O)(=O)Nc2onc(C)c2C)cc1	0	0	22*	2	-14	-21
N#Cc1ccc(C(=O)Nc2nnc(-c3cccs3)o2)cc1	0	4	0	0	8	-7
CNC(=O)c1ccc(NC(=O)C2CCN(c3ncnc4sc(C)c(C)c34)CC2)cc1	72*	9	-12	-1	19	70*
CCc1cc(CNC(=O)C2CCC(=O)N(CCc3ccc(OC)cc3)C2)on1 (stereo unspecified)	1	0	-14	-4	28*	7
O=C(c1ccc2c(=O)n3c(nc2c1)CCCCC3)N1CCN(c2ccccc2)CC1	2	-10	-3	1	-4	-7
COCCNS(=O)(=O)c1ccc(-c2ccc(Cl)cc2)cc1	1	-6	21*	4	-7	1
CCOC(=O)c1sc(NC(=O)CN2C(=O)C3CC=CCC3C2=O)nc1C (stereo unspecified)	1	-4	-10	1	0	9
CCN1CCN(CCNC(=O)c2ccc(/C=C3/Sc4ccccc4N(Cc4ccccc4C)C3=O)cc2)CC1	33*	-46	-12	-8	9	16
CC(C)C(=O)N1CCN(c2ccccc2NC(=O)c2ccc(C#N)cc2F)CC1	6	-3	-2	-3	5	6
Cc1ccc(NC2SC(=O)N(Cc3cccc(C(=O)O)c3)C2=O)cc1 (stereo unspecified)	0	1	23*	-1	-1	-5
O=C(CN1C(=O)CCC1=O)Nc1ccc(Br)cc1	0	3	-10	-5	-5	-15
CCOC(=O)c1ccc(NC(=S)N2CCCC(C(=O)OCC)C2)cc1 (stereo unspecified)	3	-3	-6	23	17	5
Cc1ccc(NC(=O)CS(=O)(=O)c2cn(CC(=O)N3CCOCC3)c3ccccc23)cc1	2	25	3	-3	-9	36*
SMILES	M4 ag	M4 PAM	CHRM5 PAM	M5 ag	M5 antag	M4 antag
O=C(N/N=C/c1ccc(-c2ccc(Cl)c(C(=O)O)c2)o1)c1cc2c(ccc3ccccc32)o1	1	9	6	2	5	27*
COc1ccc(S(=O)(=O)N2CCCCC2c2cc(C(=O)Nc3ccc(OC)cc3C)no2)cc1 (stereo unspecified)	8	-7	-3	-1	0	-5
Cc1cc(OCc2cc(C(=O)N3CCC(Oc4cccnc4)CC3)no2)cc(C)c1Cl	19	-12	-24	2	24	35*
Cc1nnc(SC(C)C(=O)NC2CCCCC2)[nH]c1=O (stereo unspecified)	1	-1	0	1	2	3
CC1(C(=O)NS(C)(=O)=O)CCN1C(=O)C/C=C/c1ccccc1 (stereo unspecified)	0	-1	-6	-1	1	-23
Cc1cc(Br)ccc1NC(=O)CN(C)C(=O)Cn1c(=O)cnc2ccccc21	3	-6	-8	-7	18	11
O=C(CSc1nc2sc3c(c2c(=O)n1-c1ccccc1)CCCC3)N/N=C/c1ccccc1C(=O)O	1	4	2	-3	-9	-4
CC1=C(C(=O)NCc2ccc3c(c2)OCO3)C2(CCC(C)CC2)OC1=O (stereo unspecified)	4	-18	-21	-1	8	60*
C=CC[C@@H](CC(=O)N[C@@H](CO)Cc1ccccc1)C(=O)N[C@@H](C)COC(=O)[C@@H](CC=C)Cc1ccc(F)cc1	4	11	-9	-1	18	-10
Cc1ccnc(NC(=O)CCNC(=O)c2ccccc2Cl)c1	1	21*	-3	-3	8	-3
N#Cc1cnc2nc1NCCCCCCC2	-1	3	-2	-2	6	-2
Cc1ccc(C)c(-n2sc3ccc(F)cc3c2=O)c1	33*	-7	-5	21	8	10
O=C(NCc1ccco1)c1ccc2c(c1)C(=O)N(C1CCCCC1)C2=O	0	32*	2	3	-2	14
CCN1CCN(C(=O)C(C)Sc2nc3nc(C)cc(C)n3n2)CC1 (stereo unspecified)	1	4	3	1	10	-3
Cc1ccc2cc(CN(Cc3ccc4c(c3)OCO4)Cc3nnnn3Cc3ccco3)c(=O)[nH]c2c1C	3	23*	7	-3	-2	-3
CC(C)(C)c1nnc(NC(=O)Nc2ccc(Cl)cc2)s1	1	-8	-5	3	14	-1
CCCCCNC(=O)C(C1CC1)n1c(=O)c(-c2ccco2)nc2ccccc21 (stereo unspecified)	4	-1	4	2	-9	-10
CCN(CC)C(=O)C1c2ccccc2Oc2ccccc21	33*	-15	-12	53*	14	20
Cc1ccc(CNC(=O)C2COc3ccccc3O2)cc1 (stereo unspecified)	0	-3	4	1	11	4
CSc1ccc2c(c1)N(CCC1CCCCN1C)c1ccccc1S2 (stereo unspecified)	19	-19	-19	4	100*	98*
